Test results as given in ChEMBL document CHEMBL1795311, “Synthesis, antiproliferative activity, and mechanism of action of a series of 2-{[(2E)-3-phenylprop-2-enoyl]amino}benzamides” (Eur J Med Chem, 2011).

Key:
[1] = test system: K562; assay: Antiproliferative activity against human K562 cells at 10 uM after 48 hrs by trypan blue assay; assay type: functional; conditions: K562, 48 h, read-out: GI
[2] = test system: K562; assay: Growth inhibition of human K562 cells after 48 hrs by trypan blue assay; assay type: functional, cell-based; conditions: K562, 48 h
[3] = test system: CCRF-CEM; assay: Growth inhibition of human CCRF-CEM cells after 48 hrs by SRB assay; assay type: functional
Outline: (§1)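 NCI DTP panel cells grown in RPMI 1640 with 5% FBS and 2 mM L-glutamine, preincubated 24 h, then given five concentrations (10-fold or ½-log dilutions from DMSO stock) for 48 h at 37 °C. Cells fixed with TCA, stained with SRB, absorbance read at 515 nm, with time-zero plates as reference.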

[4] = test system: HL-60; assay: Growth inhibition of human HL60 cells after 48 hrs by SRB assay; assay type: functional; conditions: HL-60, 48 h; outline: as §1
[5] = test system: K562; assay: Growth inhibition of human K562 cells after 48 hrs by SRB assay; assay type: functional; conditions: K562, 48 h; outline: as §1
[6] = test system: MOLT-4; assay: Growth inhibition of human MOLT4 cells after 48 hrs by SRB assay; assay type: functional; conditions: MOLT-4, 48 h; outline: as §1
[7] = test system: RPMI-8226; assay: Growth inhibition of human RPMI8226 cells after 48 hrs by SRB assay; assay type: functional; conditions: RPMI-8226, 48 h; outline: as §1
[8] = test system: A549; assay: Growth inhibition of human A549 cells after 48 hrs by SRB assay; assay type: functional; conditions: A549, 48 h; outline: as §1
[9] = test system: EKVX; assay: Growth inhibition of human EKVX cells after 48 hrs by SRB assay; assay type: functional; outline: as §1
[10] = test system: HOP-62; assay: Growth inhibition of human HOP62 cells after 48 hrs by SRB assay; assay type: functional; conditions: HOP-62, 48 h; outline: as §1
[11] = test system: HOP-92; assay: Growth inhibition of human HOP92 cells after 48 hrs by SRB assay; assay type: functional; conditions: HOP-92, 48 h; outline: as §1
[12] = test system: NCI-H226; assay: Growth inhibition of human NCI-H226 cells after 48 hrs by SRB assay; assay type: functional; conditions: NCI-H226, 48 h; outline: as §1
[13] = test system: NCI-H23; assay: Growth inhibition of human NCI-H23 cells after 48 hrs by SRB assay; assay type: functional; conditions: NCI-H23, 48 h; outline: as §1
[14] = test system: NCI-H460; assay: Growth inhibition of human NCI-H460 cells after 48 hrs by SRB assay; assay type: functional; conditions: NCI-H460, 48 h; outline: as §1
[15] = test system: NCI-H522; assay: Growth inhibition of human NCI-H522 cells after 48 hrs by SRB assay; assay type: functional; conditions: NCI-H522, 48 h; outline: as §1
[16] = test system: COLO 205; assay: Growth inhibition of human COLO205 cells after 48 hrs by SRB assay; assay type: functional; conditions: COLO 205, 48 h; outline: as §1
[17] = test system: HCC 2998; assay: Growth inhibition of human HCC2998 cells after 48 hrs by SRB assay; assay type: functional; conditions: HCC 2998, 48 h; outline: as §1
[18] = test system: HCT-116; assay: Growth inhibition of human HCT116 cells after 48 hrs by SRB assay; assay type: functional; conditions: HCT-116, 48 h; outline: as §1
[19] = test system: HCT-15; assay: Growth inhibition of human HCT15 cells after 48 hrs by SRB assay; assay type: functional; conditions: HCT-15, 48 h; outline: as §1
[20] = test system: HT-29; assay: Growth inhibition of human HT-29 cells after 48 hrs by SRB assay; assay type: functional; conditions: HT-29, 48 h; outline: as §1
[21] = test system: KM12; assay: Growth inhibition of human KM12 cells after 48 hrs by SRB assay; assay type: functional; conditions: KM12, 48 h; outline: as §1
[22] = test system: SW-620; assay: Growth inhibition of human SW620 cells after 48 hrs by SRB assay; assay type: functional; conditions: SW-620, 48 h
Outline: (§2)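 Run by the NCI Developmental Therapeutics Program: cells in RPMI 1640 with 5% FBS and 2 mM L-glutamine, plated at 5000–40,000 cells/well and grown 24 h before dosing. Drug (DMSO stock) given at five concentrations for 48 h at 37 °C, 5% CO2. Adherent cells fixed with cold TCA, stained with 0.4% SRB and read at 515 nm. GI50, TGI and LC50 taken from the time-zero, control and treated absorbances.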

[23] = test system: SF-268; assay: Growth inhibition of human SF268 cells after 48 hrs by SRB assay; assay type: functional; conditions: SF-268, 48 h; outline: as §1
[24] = test system: SF-295; assay: Growth inhibition of human SF295 cells after 48 hrs by SRB assay; assay type: functional; conditions: SF-295, 48 h; outline: as §1
[25] = test system: SF-539; assay: Growth inhibition of human SF539 cells after 48 hrs by SRB assay; assay type: functional; conditions: SF-539, 48 h; outline: as §1
[26] = test system: SNB-19; assay: Growth inhibition of human SNB19 cells after 48 hrs by SRB assay; assay type: functional; conditions: SNB-19, 48 h; outline: as §2
[27] = test system: SNB-75; assay: Growth inhibition of human SNB75 cells after 48 hrs by SRB assay; assay type: functional; conditions: SNB-75, 48 h; outline: as §2
[28] = test system: U-251; assay: Growth inhibition of human U251 cells after 48 hrs by SRB assay; assay type: functional; conditions: U-251, 48 h; outline: as §2
[29] = test system: LOX IMVI; assay: Growth inhibition of human LOXIMVI cells after 48 hrs by SRB assay; assay type: functional; outline: as §1
[30] = test system: M14; assay: Growth inhibition of human M14 cells after 48 hrs by SRB assay; assay type: functional; conditions: M14, 48 h; outline: as §1
[31] = test system: MDA-MB-435; assay: Growth inhibition of human MDA-MB-435 cells after 48 hrs by SRB assay; assay type: functional; conditions: MDA-MB-435, 48 h; outline: as §1
[32] = test system: SK-MEL-2; assay: Growth inhibition of human SK-MEL-2 cells after 48 hrs by SRB assay; assay type: functional; conditions: SK-MEL-2, 48 h; outline: as §2
[33] = test system: SK-MEL-5; assay: Growth inhibition of human SK-MEL-5 cells after 48 hrs by SRB assay; assay type: functional; conditions: SK-MEL-5, 48 h; outline: as §2
[34] = test system: UACC-257; assay: Growth inhibition of human UACC257 cells after 48 hrs by SRB assay; assay type: functional; conditions: UACC-257, 48 h; outline: as §2
[35] = test system: UACC-62; assay: Growth inhibition of human UACC62 cells after 48 hrs by SRB assay; assay type: functional; conditions: UACC-62, 48 h; outline: as §2
[36] = test system: IGROV-1; assay: Growth inhibition of human IGROV1 cells after 48 hrs by SRB assay; assay type: functional; conditions: IGROV-1, 48 h; outline: as §1
[37] = test system: OVCAR-3; assay: Growth inhibition of human OVCAR3 cells after 48 hrs by SRB assay; assay type: functional; conditions: OVCAR-3, 48 h; outline: as §1
[38] = test system: OVCAR-4; assay: Growth inhibition of human OVCAR4 cells after 48 hrs by SRB assay; assay type: functional; conditions: OVCAR-4, 48 h; outline: as §1
[39] = test system: OVCAR-5; assay: Growth inhibition of human OVCAR5 cells after 48 hrs by SRB assay; assay type: functional; conditions: OVCAR-5, 48 h; outline: as §1
[40] = test system: NCI/ADR-RES; assay: Growth inhibition of human NCI/ADR-RES cells after 48 hrs by SRB assay; assay type: functional; outline: as §1
[41] = test system: SK-OV-3; assay: Growth inhibition of human SKOV3 cells after 48 hrs by SRB assay; assay type: functional; conditions: SK-OV-3, 48 h; outline: as §2
[42] = test system: 786-0; assay: Growth inhibition of human 786-0 cells after 48 hrs by SRB assay; assay type: functional; conditions: 786-0, 48 h; outline: as §1
[43] = test system: A498; assay: Growth inhibition of human A498 cells after 48 hrs by SRB assay; assay type: functional; conditions: A498, 48 h; outline: as §1
[44] = test system: ACHN; assay: Growth inhibition of human ACHN cells after 48 hrs by SRB assay; assay type: functional; outline: as §1
[45] = test system: CAKI-1; assay: Growth inhibition of human Caki1 cells after 48 hrs by SRB assay; assay type: functional; conditions: CAKI-1, 48 h; outline: as §1
[46] = test system: RXF 393; assay: Growth inhibition of human RXF393 cells after 48 hrs by SRB assay; assay type: functional; conditions: RXF 393, 48 h; outline: as §1
[47] = test system: SN12C; assay: Growth inhibition of human SN12C cells after 48 hrs by SRB assay; assay type: functional; outline: as §2
[48] = test system: TK-10; assay: Growth inhibition of human TK10 cells after 48 hrs by SRB assay; assay type: functional; conditions: TK-10, 48 h; outline: as §2
[49] = test system: UO-31; assay: Growth inhibition of human UO31 cells after 48 hrs by SRB assay; assay type: functional; conditions: UO-31, 48 h; outline: as §2
[50] = test system: PC-3; assay: Growth inhibition of human PC3 cells after 48 hrs by SRB assay; assay type: functional; conditions: PC-3, 48 h; outline: as §1
[51] = test system: DU-145; assay: Growth inhibition of human DU145 cells after 48 hrs by SRB assay; assay type: functional; conditions: DU-145, 48 h; outline: as §1
[52] = test system: MCF7; assay: Growth inhibition of human MCF7 cells after 48 hrs by SRB assay; assay type: functional; conditions: MCF7, 48 h; outline: as §1
[53] = test system: MDA-MB-231; assay: Growth inhibition of human MDA-MB-231 cells after 48 hrs by SRB assay; assay type: functional; conditions: MDA-MB-231, 48 h; outline: as §1
[54] = Growth inhibition of human Hs 578T cells after 48 hrs by SRB assay; assay type: functional; outline: as §1
[55] = test system: BT-549; assay: Growth inhibition of human BT549 cells after 48 hrs by SRB assay; assay type: functional; conditions: BT-549, 48 h; outline: as §1
[56] = test system: T47D; assay: Growth inhibition of human T47D cells after 48 hrs by SRB assay; assay type: functional; outline: as §2
[57] = test system: MDA-MB-468; assay: Growth inhibition of human MDA-MB-468 cells after 48 hrs by SRB assay; assay type: functional; conditions: MDA-MB-468, 48 h; outline: as §1

For `NC(=O)c1cc(I)ccc1NC(=O)/C=C/c1ccccc1Cl`, the inhibition of growth at 10 µM [1] was 74.1%, the IC50 [2] was 1.2 µM and the GI50 [3] was 0.484 µM. The GI50 [4] was 0.165 µM, the GI50 [5] was 0.37 µM and the GI50 [6] was 1.42 µM. The GI50 [7] was 0.772 µM, the GI50 [8] was 1.87 µM and the GI50 [9] was 1 µM. The GI50 [10] was 2.3 µM, the GI50 [11] was 13.2 µM and the GI50 [12] was 1.14 µM. For the same compound, the GI50 [13] was 1.39 µM, the GI50 [14] was 0.479 µM and the GI50 [15] was 0.459 µM. For the same compound, the GI50 [16] was 0.797 µM, the GI50 [17] was 0.984 µM and the GI50 [18] was 0.509 µM. For the same compound, the GI50 [19] was 0.987 µM, the GI50 [20] was 0.376 µM and the GI50 [21] was 0.533 µM. The GI50 [22] was 0.605 µM, the GI50 [23] was 0.778 µM and the GI50 [24] was 0.415 µM. The GI50 [25] was 0.444 µM, the GI50 [26] was 1.41 µM and the GI50 [27] was 1.22 µM. For the same compound, the GI50 [28] was 0.663 µM, the GI50 [29] was 4.21 µM and the GI50 [30] was 0.698 µM. The GI50 [31] was 0.234 µM, the GI50 [32] was 0.678 µM and the GI50 [33] was 0.367 µM. The GI50 [34] was 38.7 µM, the GI50 [35] was 0.388 µM and the GI50 [36] was 0.352 µM. It also gave a GI50 [37] of 0.294 µM, a GI50 [38] of 2.37 µM and a GI50 [39] of 4.02 µM. It also gave a GI50 [40] of 0.719 µM, a GI50 [41] of 0.539 µM and a GI50 [42] of 0.937 µM. For the same compound, the GI50 [43] was 0.88 µM, the GI50 [44] was 9.86 µM and the GI50 [45] was 0.637 µM. It also gave a GI50 [46] of 0.425 µM, a GI50 [47] of 1.55 µM and a GI50 [48] of 26.7 µM. The GI50 [49] was 1.63 µM, the GI50 [50] was 0.832 µM and the GI50 [51] was 1.28 µM. The GI50 [52] was 0.401 µM, the GI50 [53] was 1.41 µM and the GI50 [54] was 0.362 µM. It also gave a GI50 [55] of 0.816 µM, a GI50 [56] of 19.9 µM and a GI50 [57] of 0.377 µM.
